Test results reported in ChEMBL document CHEMBL2407028, “Discovery of novel oxazolidinedione derivatives as potent and selective mineralocorticoid receptor antagonists” (Bioorg Med Chem Lett, 2013).

Key:
[1] = biological target: T1, Mineralocorticoid receptor (Homo sapiens, UniProt P08235); experiment: Antagonist activity at human mineralocorticoid receptor assessed as inhibition of binding to coactivator peptide by NH Pro assay
T1 sequence (P08235 whole entry): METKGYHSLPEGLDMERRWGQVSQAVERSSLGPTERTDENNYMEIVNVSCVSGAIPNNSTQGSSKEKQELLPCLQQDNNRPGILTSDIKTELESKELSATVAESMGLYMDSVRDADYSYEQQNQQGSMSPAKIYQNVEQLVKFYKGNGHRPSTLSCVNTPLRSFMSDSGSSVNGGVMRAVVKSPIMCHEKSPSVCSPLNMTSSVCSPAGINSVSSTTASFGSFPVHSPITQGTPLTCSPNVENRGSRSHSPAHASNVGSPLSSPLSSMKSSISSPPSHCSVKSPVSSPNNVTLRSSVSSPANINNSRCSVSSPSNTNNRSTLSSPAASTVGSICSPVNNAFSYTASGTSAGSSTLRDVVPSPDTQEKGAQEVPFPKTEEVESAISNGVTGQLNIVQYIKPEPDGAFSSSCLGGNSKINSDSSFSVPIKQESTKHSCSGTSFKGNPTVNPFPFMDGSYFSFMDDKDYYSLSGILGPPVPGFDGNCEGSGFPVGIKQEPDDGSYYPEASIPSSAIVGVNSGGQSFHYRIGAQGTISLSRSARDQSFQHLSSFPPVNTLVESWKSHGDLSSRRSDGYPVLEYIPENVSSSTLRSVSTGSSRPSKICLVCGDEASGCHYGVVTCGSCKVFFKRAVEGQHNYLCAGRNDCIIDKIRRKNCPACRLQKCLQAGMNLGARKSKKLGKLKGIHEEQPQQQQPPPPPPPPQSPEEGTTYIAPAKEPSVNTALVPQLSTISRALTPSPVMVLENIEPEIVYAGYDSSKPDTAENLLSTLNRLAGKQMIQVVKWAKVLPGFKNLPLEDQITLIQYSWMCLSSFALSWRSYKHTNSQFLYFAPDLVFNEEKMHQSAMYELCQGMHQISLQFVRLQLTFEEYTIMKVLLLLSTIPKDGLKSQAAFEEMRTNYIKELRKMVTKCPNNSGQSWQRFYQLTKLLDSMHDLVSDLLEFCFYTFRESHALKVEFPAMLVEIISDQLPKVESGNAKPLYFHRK

[2] = system: Rattus norvegicus; experiment: Volume of distribution at steady state in rat at 1 mg/kg, iv and 1 mg/lg, po; assay type: ADME, organism-based; design: dose 1 mg/kg, route oral; conditions: in vivo
In short: (§1)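 Rats dosed at 1 mg/kg iv (n = 2) or 1 mg/kg po (n = 3), formulated at 1 mg/mL in PEG 200:water (70:30). Blood concentrations measured by LC/MS/MS after protein precipitation with acetonitrile.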

[3] = Cmax in rat at 1 mg/kg, iv and 1 mg/lg, po; assay type: ADME, organism-based; design: dose 1 mg/kg, route oral; conditions: in vivo; in short: as §1
[4] = system: Rattus norvegicus; experiment: Dose normalized AUC in rat at 1 mg/kg, po; assay type: ADME, organism-based; design: dose 1 mg/kg, route oral; conditions: in vivo; in short: as §1
[5] = system: Rattus norvegicus; experiment: Dose normalized AUC in rat at 1 mg/kg, iv; assay type: ADME, organism-based; design: dose 1 mg/kg, route intravenous; conditions: in vivo; in short: as §1
[6] = Oral bioavailability in rat at 1 mg/kg; assay type: ADME, organism-based; conditions: in vivo; in short: as §1
[7] = Half life in rat at 1 mg/kg, iv and 1 mg/lg, po; assay type: ADME, organism-based; design: dose 1 mg/kg, route oral; conditions: in vivo; in short: as §1
[8] = biological target: T2, Estrogen receptor (Homo sapiens, UniProt P03372); experiment: Agonist activity at estrogen receptor alpha (unknown origin) by NH Pro assay
T2 sequence (P03372 whole entry): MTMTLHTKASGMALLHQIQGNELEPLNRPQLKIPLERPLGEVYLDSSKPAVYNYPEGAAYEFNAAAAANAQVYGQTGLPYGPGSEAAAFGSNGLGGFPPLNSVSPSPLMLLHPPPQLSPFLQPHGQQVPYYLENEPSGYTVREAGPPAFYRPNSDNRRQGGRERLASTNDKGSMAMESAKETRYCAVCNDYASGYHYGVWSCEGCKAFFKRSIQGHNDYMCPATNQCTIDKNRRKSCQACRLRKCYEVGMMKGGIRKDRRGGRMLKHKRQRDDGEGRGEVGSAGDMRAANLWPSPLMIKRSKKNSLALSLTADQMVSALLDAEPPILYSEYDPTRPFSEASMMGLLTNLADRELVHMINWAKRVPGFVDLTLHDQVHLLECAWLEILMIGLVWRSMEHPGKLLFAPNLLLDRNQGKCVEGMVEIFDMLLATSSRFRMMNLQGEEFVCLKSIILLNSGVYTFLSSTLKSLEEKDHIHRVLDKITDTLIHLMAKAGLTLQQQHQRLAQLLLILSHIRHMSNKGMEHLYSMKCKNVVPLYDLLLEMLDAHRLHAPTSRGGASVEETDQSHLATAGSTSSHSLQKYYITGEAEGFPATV

[9] = biological target: T2, Estrogen receptor; experiment: Antagonist activity at estrogen receptor alpha (unknown origin) by NH Pro assay
[10] = biological target: T3, Glucocorticoid receptor (Homo sapiens, UniProt P04150); experiment: Antagonist activity at glucocorticoid receptor (unknown origin) by NH Pro assay
T3 sequence (P04150 whole entry): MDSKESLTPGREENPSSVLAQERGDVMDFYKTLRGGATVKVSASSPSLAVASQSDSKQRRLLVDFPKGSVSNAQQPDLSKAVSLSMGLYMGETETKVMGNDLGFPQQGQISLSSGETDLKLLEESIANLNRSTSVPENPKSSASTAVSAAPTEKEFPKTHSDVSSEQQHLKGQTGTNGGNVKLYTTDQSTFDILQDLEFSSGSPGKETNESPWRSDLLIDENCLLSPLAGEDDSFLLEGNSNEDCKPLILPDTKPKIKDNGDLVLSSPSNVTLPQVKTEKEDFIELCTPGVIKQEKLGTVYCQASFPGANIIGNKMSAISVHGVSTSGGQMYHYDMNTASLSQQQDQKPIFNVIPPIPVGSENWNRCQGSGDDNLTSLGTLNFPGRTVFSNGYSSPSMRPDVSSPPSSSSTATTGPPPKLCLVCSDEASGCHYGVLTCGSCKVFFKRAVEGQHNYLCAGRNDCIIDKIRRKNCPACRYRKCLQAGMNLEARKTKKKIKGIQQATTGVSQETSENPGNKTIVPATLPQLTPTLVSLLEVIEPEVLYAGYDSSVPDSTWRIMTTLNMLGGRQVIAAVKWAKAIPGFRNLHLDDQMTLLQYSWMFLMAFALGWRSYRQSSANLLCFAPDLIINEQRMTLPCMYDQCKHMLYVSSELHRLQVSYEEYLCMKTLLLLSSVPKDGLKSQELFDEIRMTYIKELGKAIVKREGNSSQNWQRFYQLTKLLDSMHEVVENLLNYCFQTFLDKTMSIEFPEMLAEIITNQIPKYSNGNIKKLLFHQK

[11] = biological target: T3, Glucocorticoid receptor; experiment: Agonist activity at glucocorticoid receptor (unknown origin) by NH Pro assay

Row | IC50 [1] [µM] | Vdss [2] [L/kg] | Cmax [3] [nM] | AUC/dose [4] [µM·kg·h/mg] | AUC/dose [5] [µM·kg·h/mg] | bioavailability [6] [%] | half-life [7] [h] | EC50 [8] [µM] | IC50 [9] [µM] | IC50 [10] [µM] | EC50 [11] [µM] | SMILES
1 | 0.054 | 2.8 | 60 | 0.05 | 0.75 | 7 | 1.2 | – | – | – | – | COc1cc(CNC(=O)[C@@]2(Cc3ccccc3)OC(=O)N([C@H](C)c3ccccc3)C2=O)cc(OC)c1
2 | – | – | – | – | – | – | – | > 20 | > 20 | – | – | COC(=O)[C@@H]1CC2=CC(=O)CC[C@]2(C)[C@@]23O[C@@H]2C[C@@]2(C)[C@@H](CC[C@@]24CCC(=O)O4)[C@H]13 [EPLERENONE]
3 | – | – | – | – | – | – | – | > 20 | > 20 | 4.1 | > 20 | CC(=O)S[C@@H]1CC2=CC(=O)CC[C@]2(C)[C@H]2CC[C@@]3(C)[C@@H](CC[C@@]34CCC(=O)O4)[C@H]12 [SPIRONOLACTONE]
